Assay outcomes: PubChem BioAssay, several laboratories
PKD1 inh: inhibitors of human PKD1 kinase, biochemical, fluorescence polarization | PKD1 kinase fluorescence polarization assay | inhibition, % (no concentration beside the values) | hit rate 0.056% among 200,000 | AID 797, 2007
Wee1 stabilizer: Wee1 degradation inhibitors, primary screen, cell-based, HeLa, Wee1K328M-luciferase, luminescence; Wee1-like protein kinase (Homo sapiens), P30291; HeLa Luc-Wee1K328M stability; 100% = proteasome inhibitor MG132 effect; reporter increase, % at 5 µM; hit rate 1.2% among 220,000;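 active = activation above the mean of all tested compounds plus 3 SD, set per screening run, cut at about 8.8% in these data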;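 also: cells exposed to compound for 20 h before luminescence read; 0% = DMSO alone and 100% = MG132 at 30 µM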
L major viab: Leishmania major promastigote growth inhibition, primary screen. inhibition, % at 10 µM. AID 1063, 2008. Leishmania major promastigotes, resazurin fluorescence viability. hit rate 9% among 200,000;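 also: promastigotes grown with compound for 44 hours at 28 °C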
Arbovirus inh: antivirals against arbovirus infection, primary screen, cell-based, full library, 10K replicate subset. arbovirus infection cell-based antiviral screen. inhibition, % at 10 µM. hit rate 0.37% among 200,000; in the data active = inhibition above about 30%
CHOP inhibitor: inhibitors of CHOP promoter induction, primary screen, cell-based, unfolded protein response, luciferase reporter; CHO-K1 CHOP-promoter luciferase, tunicamycin-induced, 15-18 h; inhibition, % at 10 µM; hit rate 3.8% among 220,000;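 active = compounds that reduced the stress-induced luciferase reporter signal by more than about 70% of percent inhibition, limit read from the data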;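 also: 0% = tunicamycin plus vehicle and 100% = wells without tunicamycin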
Rad51 HR inh: human RAD51 strand exchange inhibitors, primary screen, biochemical, fluorescence; DNA repair protein RAD51 homolog 1 (Homo sapiens), Q06609; inhibition, % at 10 µM; AID 1385, 2008; hRad51 DNA strand exchange, fluorescence dequenching; hit rate 0.085% among 200,000;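 active = inhibition above 40% at the single screening dose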;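 also: 0% = DMSO control wells and 100% = blanks with heterologous ssDNA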
Target sequence (Q06609 whole entry, looked up): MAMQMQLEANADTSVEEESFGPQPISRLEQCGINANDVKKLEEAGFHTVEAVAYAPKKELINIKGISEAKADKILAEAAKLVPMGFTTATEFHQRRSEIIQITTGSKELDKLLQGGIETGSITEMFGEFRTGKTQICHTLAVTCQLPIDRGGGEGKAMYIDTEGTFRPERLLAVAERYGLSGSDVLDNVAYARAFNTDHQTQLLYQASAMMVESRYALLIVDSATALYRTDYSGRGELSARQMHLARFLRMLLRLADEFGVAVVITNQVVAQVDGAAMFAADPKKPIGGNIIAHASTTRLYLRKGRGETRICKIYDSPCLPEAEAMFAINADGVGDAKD
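material = hRad51 filaments on single-stranded DNA | reagent = Donor/quencher-labelled 47-bp dsDNA substrate | compound = 10 µM final, single point | schedule = strand-exchange reaction 15 min at room temperature | measured by = fluorescein emission 520 nm, excitation 485 nm | read-out basis = % inhibition versus plate control and blank means | benchmarks = plate controls and plate blanks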
Lmaj promast 1uM: Leishmania major promastigote growth inhibition, confirmation, 1 µM repeat of primary hits; inhibition, % at 1 µM; shares compounds with L major viab; L. major promastigote growth, resazurin fluorescence, 48 h; hit rate 13% among 1,100;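 active = inhibition above about 50% in both repeat tests, limit read from the data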
* = called active by the depositor; / = no result shown. The list is not random: actives were taken first. Their share in the collection is about 12%. Rule as the data show it, unless noted: active = inhibition above about 50%; inactive = the rest.

SMILES	PKD1 inh	Wee1 stabilizer	L major viab	Arbovirus inh	CHOP inhibitor	Rad51 HR inh	Lmaj promast 1uM
CN1C(=O)C(c2nnc(Nc3cccc4ccccc34)s2)C2CC1(C)Oc1ccccc12 (stereo unspecified)	1	-3	72*	-13	57	9	-10
COc1ccc2cc3[n+](cc2c1OC)CCc1cc2c(cc1-3)OCO2	-6	-2	100*	9	-1	3	76*
COc1ccc(CCCc2nnc(SCC(=O)N/N=C\c3ccc(O)c(OC)c3)o2)cc1C	2	3	26	3	59	15	/
CCOc1cc(/C=C(/NC(C)=O)C(=O)O)cc(Cl)c1OCc1cccc(Br)c1	/	-3	/	/	-11	8	/
COc1ccc(C2NCCn3cccc32)cc1 (stereo unspecified)	-1	-2	96*	4	5	-4	-20
Cc1ccc(NC(=O)Nc2sc(=S)n(C)c2C)cc1	-7	1	59*	-1	-6	/	-17
COc1cccc(C(=O)Nc2cc(NC(=O)c3ccco3)ccc2OC)c1	-1	-1	2	2	16	1	/
CSc1nc(C)c2c(c1C#N)CCCC2	-3	-1	62*	1	92*	-2	16
Oc1ccc(-c2nc(-c3ccc(F)cc3)c(-c3ccncc3)[nH]2)cc1	/	/	/	/	-11	/	/
Cc1nn(Cc2ccc([N+](=O)[O-])cc2)c(=O)n1N(C)c1ncc(C(F)(F)F)cc1Cl	-9	-1	6	14	59	10	/
O=C(O)c1cc(=O)c2ccc(Cl)cc2[nH]1	/	/	/	/	15	/	/
O=C(Cn1ccc([N+](=O)[O-])n1)Nc1nccs1	0	3	77*	0	52	1	-7
O=C(c1ccc([N+](=O)[O-])cc1)N1CCN(c2cccc3[nH]ccc23)CC1	/	2	/	/	-13	-1	/
CC(=O)Oc1ccc2ccccc2c1C(NC(=O)Cc1ccccc1)c1ccccc1Cl (stereo unspecified)	10	0	55*	-19	30	-2	-23
Cc1cc(C(=O)N/N=C/c2cccc([N+](=O)[O-])c2O)n[nH]1	-6	0	-3	-11	16	1	/
Cc1nc(Cl)c(Cl)n1CCOc1ccccc1	/	5	/	/	4	12	/
Cc1nc2ccccc2n1C1CCN(C(=O)Nc2ccccc2)CC1	3	-2	-5	15	5	11	/
COc1ccc(Br)c(C(=O)NC2CCCC2)c1	-6	-3	17	17	4	-2	/
COc1ccc(OC)c(C(=O)/C=C/c2ccccc2C(F)(F)F)c1	-6	-3	75*	-32	10	/	-9
CC(C)c1ccc(/C=N/Nc2ccc(C(=O)O)cc2)cc1	-2	-4	57*	10	84*	0	-20
CCN(CC)c1ncnc2scc(C3COc4ccccc4O3)c12 (stereo unspecified)	-4	-1	6	6	28	-6	/
O=C(N/N=C/c1cccs1)c1cncc(Br)c1	-2	2	11	11	-2	5	/
COc1ccc(S(=O)(=O)Nc2ccc(C)cc2)cc1N(C)S(=O)(=O)c1ccc(Cl)cc1	2	-2	99*	-2	24	2	-14
Cn1c(NCCCO)nc2c1c(=O)n(Cc1ccccc1F)c(=O)n2C	-3	-1	-4	15	14	-2	/
O=C(CSC1=NCCN1)NC12CC3CC(CC(C3)C1)C2	-2	1	100*	10	-8	-8	-5
